Data reported in PubChem BioAssay AID489030 (Sanford-Burnham Center for Chemical Genomics, 2010).
Where “and” joins values, the source holds several entries; their conditions need not be identical. Equal values may be shown once. Screen size: about 330,000 compounds; about 2,400 (0.73%) were called active. The calls were made as follows: active = inhibition of at least 40% at 20 µM; inactive = the rest. The full list was thinned out, with actives kept by preference.

Biological target: Apoptotic protease-activating factor 1 (Homo sapiens) (UniProt O14727)
Sequence (O14727 whole entry, looked up): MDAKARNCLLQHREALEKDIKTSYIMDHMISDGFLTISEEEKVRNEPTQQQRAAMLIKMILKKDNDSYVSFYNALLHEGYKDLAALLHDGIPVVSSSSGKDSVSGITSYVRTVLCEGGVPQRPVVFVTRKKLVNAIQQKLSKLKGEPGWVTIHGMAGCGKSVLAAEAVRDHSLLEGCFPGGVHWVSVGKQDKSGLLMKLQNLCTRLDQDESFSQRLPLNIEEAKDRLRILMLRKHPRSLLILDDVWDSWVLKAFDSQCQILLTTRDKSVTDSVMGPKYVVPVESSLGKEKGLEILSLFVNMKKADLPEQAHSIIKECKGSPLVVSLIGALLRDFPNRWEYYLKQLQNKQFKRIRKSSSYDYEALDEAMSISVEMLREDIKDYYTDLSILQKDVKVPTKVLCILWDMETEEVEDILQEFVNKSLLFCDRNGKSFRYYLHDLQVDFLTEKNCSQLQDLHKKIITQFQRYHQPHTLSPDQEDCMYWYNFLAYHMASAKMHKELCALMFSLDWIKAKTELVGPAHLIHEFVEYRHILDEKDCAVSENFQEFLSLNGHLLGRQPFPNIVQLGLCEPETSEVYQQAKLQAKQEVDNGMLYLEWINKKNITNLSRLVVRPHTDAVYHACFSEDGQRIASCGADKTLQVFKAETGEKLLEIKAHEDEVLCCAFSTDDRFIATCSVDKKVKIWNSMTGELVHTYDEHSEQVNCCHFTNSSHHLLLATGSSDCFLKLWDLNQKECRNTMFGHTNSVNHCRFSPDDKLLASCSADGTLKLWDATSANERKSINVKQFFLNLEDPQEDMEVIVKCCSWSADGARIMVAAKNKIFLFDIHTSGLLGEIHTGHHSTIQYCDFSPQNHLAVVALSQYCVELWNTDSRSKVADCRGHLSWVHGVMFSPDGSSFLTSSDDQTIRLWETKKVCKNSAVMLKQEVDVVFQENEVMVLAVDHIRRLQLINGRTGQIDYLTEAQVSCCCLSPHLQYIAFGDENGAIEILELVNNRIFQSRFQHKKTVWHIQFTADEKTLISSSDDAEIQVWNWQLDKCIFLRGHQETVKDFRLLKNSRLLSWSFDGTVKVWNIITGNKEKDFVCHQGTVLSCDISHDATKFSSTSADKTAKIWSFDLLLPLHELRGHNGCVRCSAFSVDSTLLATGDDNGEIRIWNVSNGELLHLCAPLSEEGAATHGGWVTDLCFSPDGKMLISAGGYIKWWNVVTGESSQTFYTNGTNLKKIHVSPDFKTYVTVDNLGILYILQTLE
Test: blockers of Apaf-1-driven caspase-3 activation – biochemical, DEVD-Rh110 fluorescence, uHTS, primary screen (AID 489030);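 also: plate controls were DMSO wells for no effect and DEVD-CHO caspase inhibitor wells for full effect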
Conditions: reconstituted apoptosome caspase-3 activity, at 20 µM, active compounds read high
Method in brief: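 Material: reconstituted apoptosome with Apaf-1, cytochrome c, caspase-9, procaspase-3, dATP; medium: pH 7.5 Hepes buffer with CHAPS, BSA, DTT; also added: cytochrome c and DEVD-Rh110 substrate; timing: 30 min plus 50 min, RT; signal: Rh110 fluorescence intensity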

inhibition, inactive:
CCOC(=O)c1ccc(NC(=O)c2c(N)n(C)c(=O)[nH]c2=O)cc1 -13.8%
COC(=O)Cc1csc(/N=C/c2c(O)n(-c3cccc(C(F)(F)F)c3)c(=O)c3ccccc23)n1 -1.6%
Cn1c(=O)n(C)c2cc(NS(=O)(=O)c3ccc(F)cc3)ccc21 1.91%
COCCNC(=O)c1snc2ccc(Cl)cc12 -26%
CCOc1c2ccc(C(=O)NC3CCCc4ccccc43)cc2nn1CC (stereo not given) 5.11%
Cc1c(CCC(=O)O)c(=O)oc2cc3occ(-c4ccccc4)c3cc12 -15.7%
CC(Oc1ccc(Cl)cc1)c1ccnn1S(C)(=O)=O (stereo not given) 0.147%
CCCNC(=O)c1ccc(N2CCC3(CC2)CC(c2cccc(Br)c2)=NO3)c(NC(=O)c2ccco2)c1 14.2%
C#CCOCCOCCOCCNc1nc(N2CCN(C(=O)[C@H](C(C)C)n3cc(CCO)nn3)CC2)nc(N2CCN(C(=O)[C@H]([C@@H](C)CC)n3cc(CCCN=C(N)N)nn3)CC2)n1 0.78%
COc1ccc(-c2cc(C(=O)N/N=C/c3cccnc3)c3ccccc3n2)c(OC)c1 4.65%
Nc1nnnn1/N=C/c1cccc(Br)c1 8.14%
COc1ccccc1N1CCN(C(=O)CSc2ncnc3c2cnn3-c2ccc(C)c(C)c2)CC1 -2.97%
COc1ccc(C2C(C#N)=C(N)Oc3cc(N)ccc32)cc1OC (stereo not given) -6.32%
Cc1ccsc1/C=N/n1c(=S)[nH]nc(C)c1=O 2.31%
CC1CCN(C(=O)COC(=O)c2cc(S(=O)(=O)N3CCOCC3)ccc2Cl)CC1 3.82%
C=CCNC(=O)c1ccccc1SCc1c(C)noc1C -5.84%
COc1ccccc1-c1sc2ccccc2c1-c1ccc(Br)nc1 14.2%
C[C@@H](C(=O)N1CCNCC1)n1cc(CCC(=O)O)nn1 5.94%
O=C1CCCCC1C(=O)c1ccccc1 (stereo not given) -20%
COc1ccc(-c2nc(N)sc2C2(O)C(=O)Nc3c(Br)cc(F)cc32)cc1OC (stereo not given) 3.73%
CC1CC(C)(C)NC(=S)N1CCC(=O)N1CCN(Cc2ccccc2)CC1 (stereo not given) -1.32%
COc1ccc(OCCNC(=O)c2cc(C3CC3)nc3c2cnn3C(C)C)cc1 15%
O=C(NCCCN1CCOCC1)c1ccccc1NS(=O)(=O)c1ccc(F)cc1 -4.73%
COC(=O)C[n+]1cccc2ccccc21 -1.6%
CCOC(=O)C1CCCN(C(=O)c2cccc(S(=O)(=O)N3CCOCC3)c2)C1 (stereo not given) -8.74%
OCCNc1nc(Nc2ccc(Cl)c(Cl)c2)nc2ccccc12 24.2%
CCN(CC)CCCSc1nc2ccccc2s1 -0.516%
CC(C)(C)CN1C(=O)C(=O)NC[C@H]1Cc1cccc2ccccc12 -2.41%
CCOc1cc(CNCCN(C)C)c(Cl)cc1OCC(=O)NCCc1ccccc1 13.1%
CC(CN1CCOCC1)OC(=O)c1ccc(C(C)(C)C)cc1 (stereo not given) 15.5%
Cc1cc(C)cc(OCC(=O)Nc2ccc(N3CCOCC3)cc2N2CCOCC2)c1 21.9%
CCCOC(=O)c1c(NC(=O)c2cnn3c2NC(c2ccccc2)CC3C(F)(F)F)sc2c1CCCC2 (stereo not given) -7.9%
CN(C)c1ccnc(Oc2ccc(F)cc2)c1C#N -5.43%
CCN(c1ccc2c(c1)OCO2)S(=O)(=O)c1cc(Br)cc2c1N(C(=O)C1CC1)CC2 21.5%
CCC(CO)Oc1cc(NC(=O)c2cccc(F)c2)c2ncn(C(C)C)c2c1 (stereo not given) 17.6%
O=C1CCNCCN1[C@H](CO)Cc1ccccc1 -9.83%
CCOC(=O)N1CCC(NC(=O)Cc2cn(C)c3ccccc23)CC1 3.3%
Clc1ccc(CSc2nnc3c(n2)[nH]c2ccccc23)cc1 11.3%
CCN(CC)CCn1c(N)c(S(=O)(=O)c2ccccc2)c2nc3ccccc3nc21 12%
COc1ccc(C(CNC(=O)c2ccc(NS(=O)(=O)c3ccc(F)c(C)c3)cc2)N(C)C)cc1 (stereo not given) 26%
O=C(Cn1nc(CNc2ccc(Cl)cc2)[n+]2c1CCCCC2)c1ccc(Cl)cc1 15.2%
CCN(C(=O)C1CCCN(c2nc(-c3ccc(OC)cc3)no2)C1)c1ccc(OC)cc1 (stereo not given) 12.2%
C/C(=N\NC(=O)c1cc(-c2ccc(O)cc2)nc2ccccc12)c1cccnc1 7.65%
c1ccc(C2CNCc3c2ccc2ccccc32)cc1 (stereo not given) 13.6%
CC1CC(=O)Nc2ccccc2N1S(=O)(=O)c1cccs1 (stereo not given) -4.75%
Cc1ccc(-c2cccc([C@H]3[C@@H]4C=CC[C@@H](C)[C@@H]4C(=O)N3Cc3ccccc3)c2)cc1 19.9%
O=C(COc1ccc(S(=O)(=O)NCCc2ccccc2)cc1)N1CCCC1 -10.1%
O=C(Nc1cccnc1Cl)c1cc(-c2cccc(Cl)c2)on1 3.02%
Cc1ccc(C(=O)N/N=C/c2cccc3ccccc23)cn1 -7.7%
CCOc1cc(-c2nc3cc(C)ccn3c2NCC2CCCO2)ccc1O (stereo not given) 9.28%
Cc1cc(C)c(NC(=O)C[N+](C)(C)CC(O)COc2cccc3ccccc23)c(C)c1 (stereo not given) 12.4%
O=C1CN(C(=O)COC(=O)/C=C/c2ccc(F)cc2)c2ccccc2N1 5.3%
COc1ccccc1CN1CCNC(=O)C1CC(=O)N(C)CC1CCOCC1 (stereo not given) 4.54%
C=CCn1c(P(C)(=O)O)nc2ccccc21 5.81% and -0.524%
O=C1CSc2ccc(C(=O)NCc3ccccn3)cc2N1 -4.15%
O=C(NCc1cccs1)c1cc(-c2ccccn2)nc2ccc(Br)cc12 5.9%
O=C(NC1CCCC1)C(c1c(F)cccc1Cl)N(C(=O)c1csnn1)C1CC1 (stereo not given) 6.38%
O=C(CO/N=C/c1ccccc1OC(F)F)NC1CCCC1 0.277%
O=C(CN1CCN(C2CCCCC2)CC1)Nc1ccccc1N1CCCCC1 6.34%
O=C(c1cnccn1)N1CCN(S(=O)(=O)c2cccc(Cl)c2)CC1 -4.31%
C/C(=N\NC(=O)c1ccccc1F)c1ccccn1 -4.33%
COc1cc(OC)cc(-c2c(-c3cccs3)c3cc(-c4ccc(OC)cc4F)ccc3n2C)c1 11.7%
O=C(Nc1ccccc1C(=O)O)c1cc(S(=O)(=O)N2CCCCC2)cs1 -2.29%
Cc1cccc(OCCNC(=O)CSc2ccc(C(F)(F)F)cc2[N+](=O)[O-])c1 15.2%
CN(C)CCCN(Cc1cc2cc3c(cc2[nH]c1=O)OCCO3)C(=O)NC1CCCCC1 2.55%
CC(C)Cc1nnc(NC(=O)CCNC(=O)c2ccccc2Cl)s1 12%
CC(C)OCCCNC(=O)CN1C(=O)/C(=C/c2ccccc2F)Oc2ccccc21 11%
Cc1nn(C)c(C)c1NS(=O)(=O)c1ccc(OC(F)(F)F)cc1 -0.237%
COc1ccc(/C=N/Nc2cc(N3CCOCC3)nc(C)n2)c(OC)c1 0.02%
CC1(C)CC(=O)C=C(c2ccc3ncccc3c2)C1 -1.2%
Cc1c(C)n(Cc2ccc(Cl)cc2)c2ccc(C(=O)NCCCN3CCOCC3)cc12 25.9%
COc1cccc(OCc2nnc3n2N=C(c2ccccc2)C(CC(=O)O)S3)c1 (stereo not given) -0.294%
CC(C)[C@@H](NC(=O)OC(C)(C)C)C(=O)NCC1CCC(C(=O)N[C@@H](Cc2ccccc2)C(=O)O)CC1 (stereo not given in full) 2.34%
CN(CC(=O)NC1CCCC1)S(=O)(=O)c1cnc[nH]1 -3.15%
CCOC(=O)C1Sc2[nH]c(=O)sc2C(c2ccc(Cl)cc2)C1C(=O)OCC (stereo not given) 2.05%

inhibition, active:
CCn1cc(CN2CCC(C(=O)Nc3cccc(-c4cccc(Cl)c4)c3)CC2)c(C)n1 40.5%
COc1ccc(N(CCC(=O)NCCc2ccccc2)S(=O)(=O)c2ccc(C)cc2C)cc1 54.9%
O=C(O)c1cc(Cl)c(Cl)cc1C(=O)Nc1cccc2ncccc12 80.4%
CN1CCN(c2ccccc2NC(=O)COc2ccc(C3CCCCC3)cc2)CC1 43.6%
COc1cccc(-c2sc3ccc(OC)cc3c2-c2ccc(OCCN3CCCCC3)cc2)c1 61.8%
CCOC(=O)N1CCC(c2cc(=O)n(-c3ccccc3)[nH]2)CC1 86.7%
COc1ccc2sc(-c3ccccc3OC)c(-c3ccc(OCCN4CCCC4)cc3)c2c1 73.4%
CN1CCN(CCCNC(=O)c2ccc(/C=C3\Oc4ccccc4N(Cc4ccc(Cl)cc4)C3=O)cc2)CC1 56.6%
C#CCOCCOCCOCCNc1nc(N2CCN(C(=O)CCCCCCCCCCNC(=O)[C@H](CCCCN)n3cc(C)nn3)CC2)nc(N2CCN(C(=O)CCCCCCCCCCNC(=O)[C@H](CO)n3cc(CCCSC)nn3)CC2)n1 59.7%
CCC(=O)Nc1c(S(=O)(=O)c2ccccc2)c2nc3ccccc3nc2n1Cc1ccccc1 49.2%
O=c1cc(N2CCCCC2)c(-c2ccccc2)nn1Cc1cccc(F)c1 44%
Cc1ccc(S(=O)(=O)C(C#N)c2nc3ccccc3nc2N2CCCC2)cc1C (stereo not given) 60%
O=[N+]([O-])c1c(NCCO)cc(Sc2nc3ccccc3s2)c2nonc12 90.7%
Cc1[nH]n(-c2ccccc2)c(=O)c1/C=N/NC(=O)c1ccoc1C 61.5%
CCC(C)(C)c1ccc(OCC(=O)N(C)C)c(C(C)(C)CC)c1 56.5%
Cc1ccc(S(=O)(=O)N2CCN(C(=O)c3ccccc3-c3nc4ccccc4s3)CC2)c(C)c1 40.3%
CN(C)CCCN(C(=O)c1ccc(S(=O)(=O)N2CCCCCC2)cc1)c1nc2ccc(Br)cc2s1 60.4%
Nc1ccc2nn(-c3ccc(Cl)cc3)nc2c1 83.8%
CCN1C(=O)c2cccc3c(N)ccc1c23 97.1%
CCN1C[C@@H]2[C@@H]3C(=O)N(Cc4ccccc4)C(=O)[C@@H]3[C@](Cc3ccccc3)(C(=O)OC)N2C1=NC1CCCCC1 41.2%
